According to the array DNA melting data of Ke et al. (doi:10.1101/2024.01.08.574731):

How the values were obtained:
[1] = folding enthalpy; higher = less favourable; fluorescence melt of hairpins on a sequencing array, two-state fit; settings: sodium 0.088 M
Method in brief: (§1)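 In 50 mM Na-HEPES pH 8.0 containing 25 mM NaCl, hairpins from the library on a sequenced MiSeq flow cell were imaged for Cy3 fluorescence at 2.5 °C steps up to 60 °C, with Cy3 and quencher oligos annealed. After normalisation to pre-quench Cy3 and to control constructs, two-state fits with bootstrapping gave melting temperature and folding enthalpy. Four replicates were combined by inverse-variance weighting, and fitted temperatures were shifted up by 9.35 °C to match UV melts.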

[2] = melting temperature; fluorescence melt of hairpins on a sequencing array, two-state fit, raised by 9.35 °C to match UV melts; settings: sodium 0.088 M
Method in brief: as §1

Sequence	folding enthalpy [1]	Tm [2]
GATCATGTAAATGATC ((((((....))))))	-38.9 kcal/mol	56.6 °C
GCACCCGAAAGGGCATGC ((((((....)))..)))	-15 kcal/mol	41 °C
GATCCATTGGTGGATC ((((((....))))))	-44.4 kcal/mol	53 °C
GTCGAGGGAAACCCCGAC ((((.((....)).))))	-38.9 kcal/mol	52 °C
GTTGACGAAAGTCCGAAC ((((((....)))..)))	-10.6 kcal/mol	29 °C
GCAATAGGAAACTACTGC (((.(((....))).)))	-14.5 kcal/mol	29.8 °C
CGTTTGAAAAAACG (((((....)))))	-21.2 kcal/mol	47.3 °C
GCTCACCCGAAAGGGAGC (((..(((....))))))	-19.4 kcal/mol	50.2 °C
GCTAAGCGAAAGCGCAGC (((..((....))..)))	-30.2 kcal/mol	66.5 °C
GAGTGAGGAAACTCACTC (((((((....)))))))	-40.6 kcal/mol	61.6 °C
GACGTAGGAAACTACGCC (.(((((....))))).)	-16.6 kcal/mol	43.6 °C
GCTTGTCGAAAGACGAGC (((.(((....))).)))	-36.9 kcal/mol	61.3 °C
GATCTTGGAAACAGGATC ((((.((....)).))))	-28.6 kcal/mol	39.1 °C
GCGTCTTGACGC ((((....))))	-34.4 kcal/mol	69.1 °C
GCGGGGTGCCGC ((((....))))	-26.3 kcal/mol	61.2 °C
CGCCCGCGGAAACGCGCG (((..(((....))))))	-8.68 kcal/mol	42.4 °C
GACGTTCCGAAAGGAGTC (((..(((....))))))	-17 kcal/mol	36.6 °C
GTGTGCGGAAACGCATAC ((.((((....)))).))	-37 kcal/mol	54.6 °C
GTCTGGGGAAACTCAGGC (.(((.(....).))).)	-23.3 kcal/mol	35.8 °C
GATCGGTACCCGATC ((((((...))))))	-39.3 kcal/mol	57.2 °C
GTCAGTCCGAAAGGAGAC (((..(((....))))))	-15.6 kcal/mol	33.2 °C
GTCTAAGGAAACCTAGAC (((((.(....).)))))	-25.8 kcal/mol	34.3 °C
GATCTCACATGAGATC ((((((....))))))	-40.1 kcal/mol	52.5 °C
GGTATAGGAAACTATACC (((((((....)))))))	-42.4 kcal/mol	52.1 °C

Sequence	folding enthalpy [1]	Tm [2]
GCTGCCGGAAACGGTAGC (((.(((....))).)))	-39.9 kcal/mol	64 °C
GGTAGCGAAAGCTGCACC ((((((....)))..)))	-13.2 kcal/mol	39 °C
GAAATGCGAAAGCAGTTC (((.(((....))).)))	-33.5 kcal/mol	52.4 °C
GAGCATGAAAATGCTC ((((((....))))))	-33 kcal/mol	63.2 °C
GATCTTAGCCAAGATC ((((((....))))))	-32.2 kcal/mol	43.1 °C
GATCCCGAGTGGGATC ((((((....))))))	-33.7 kcal/mol	61.1 °C
GCTTAGCGAAAGCTCAGC (((.(((....))).)))	-33.7 kcal/mol	49.1 °C
GTTTCCCGAAAGGGTAAC (((.(((....))).)))	-22.5 kcal/mol	47.9 °C
GAGACCGAAAGGTCCTC ((((((....))).)))	-10.4 kcal/mol	53.6 °C
GATCGAAGGCTCGATC ((((((....))))))	-31 kcal/mol	50.1 °C
GATCGGGTGTCCGATC ((((((....))))))	-37.7 kcal/mol	58.3 °C
GCAGAGCGAAAGCTGTGC (((.(((....))).)))	-44.2 kcal/mol	59 °C
GTTAGCCCGAAAGGGAAC (((..(((....))))))	-11.5 kcal/mol	28.1 °C
GCGTTGCCACGC ((((....))))	-14.3 kcal/mol	53.8 °C
GTTCACGGAAACGCGAAC ((((.((....)).))))	-47.1 kcal/mol	48.3 °C
GACTTCCGAAAGGAGGTC (((.(((....))).)))	-36.6 kcal/mol	54.8 °C
GTATACGAAAGTAATAC ((((((....))).)))	-19.2 kcal/mol	35.5 °C
GCCAGTGGAAACACTAGC ((.((((....)))).))	-21.9 kcal/mol	39.9 °C
GTGGCCGAAAGGCGCAC ((((((....))).)))	-13.9 kcal/mol	56.3 °C
GTCTACGGAAACGTAGAC (((((((....)))))))	-46.2 kcal/mol	61 °C
GTACGACGAAAGTCTAC (((.(((....))))))	-19.7 kcal/mol	37.2 °C
GAAGATGGAAACGTCTTC (((((.(....).)))))	-33.9 kcal/mol	43.2 °C
GCTCACGAAAGTGTGAGC ((((((....)))..)))	-34 kcal/mol	55.8 °C
GAGTAGGGAAACCTGCTC (((.(((....))).)))	-34.5 kcal/mol	48.5 °C

Sequence	folding enthalpy [1]	Tm [2]
GATCCGACTGCGGATC ((((((....))))))	-48.8 kcal/mol	56.1 °C
GCCTTTCCGAAAGGAGGC (((..(((....))))))	-19.9 kcal/mol	44.6 °C
GTCATTGGAAACAATGAC (((((((....)))))))	-41.8 kcal/mol	58.3 °C
GGTCGCGAAAGCGGCACC ((((((....)))..)))	-9.3 kcal/mol	52.8 °C
GTGTAAGGAAACCTACAC (((((.(....).)))))	-30.6 kcal/mol	38.1 °C
GTAACGAAAGTTAC (((((....)))))	-26.1 kcal/mol	55 °C
GAGAGCGCGAAAGCGCTC (((..(((....))))))	-6.4 kcal/mol	63.2 °C
GTAAAGGGAAACCTTTGC (.(((((....))))).)	-28.4 kcal/mol	37.5 °C
GATCGTGTCAACGATC ((((((....))))))	-39 kcal/mol	67.6 °C
GGCTTGGGAAACTGAGCC ((((..(....)..))))	-32.9 kcal/mol	45.7 °C
GCTCGTGGAAACACGAAC (.(((((....))))).)	-14.6 kcal/mol	45.2 °C
GCGGTGTCGAAAGACCGC (((..(((....))))))	-30.4 kcal/mol	58.9 °C
AGATGGAAACATCT (((((....)))))	-19 kcal/mol	42.1 °C
GCTGGGCGAAAGCCAGGC ((..(((....)))..))	-17.7 kcal/mol	59.6 °C
GGATTTGAAAAAATCC ((((((....))))))	-34.7 kcal/mol	49.6 °C
GATCGACTATCGATC ((((((...))))))	-35.2 kcal/mol	49.3 °C
GCGGGGCTCCGC ((((....))))	-26.7 kcal/mol	67.4 °C
GGAAGTGGAAACGCTTTC (.(((.(....).))).)	-19.6 kcal/mol	31.4 °C
GATCCTAGTAAGGATC ((((((....))))))	-41.1 kcal/mol	52.2 °C
GCTTTGCGAAAGCTACGC ((.(.((....)).).))	-13.2 kcal/mol	45.4 °C
GCCTCGCGAAAGCCTGGC (((..((....))..)))	-22.9 kcal/mol	46.5 °C
GATCGTTTGAACGATC ((((((....))))))	-29.1 kcal/mol	54.2 °C
GCGATGCGAAAGCTTAGC ((.(.((....)).).))	-23.6 kcal/mol	56.9 °C
GTTCGTGGAAACGCGAAC (((((.(....).)))))	-41.3 kcal/mol	55.3 °C

Sequence	folding enthalpy [1]	Tm [2]
GAAGTACGAAAGTATTC (((.(((....))))))	-10.4 kcal/mol	27.1 °C
GCGTTCGAAAGAAACGC ((((((....))).)))	-35.3 kcal/mol	56.1 °C
GATCTGCACTCAGATC ((((((....))))))	-34.1 kcal/mol	48.9 °C
GCCGATCGAAAGATTGGC (((.(((....))).)))	-45.5 kcal/mol	61.1 °C
GGCCCAGGAAACTGGACC ((.((((....)))).))	-32.8 kcal/mol	50.5 °C
GATCACTGGCGTGATC ((((((....))))))	-41.4 kcal/mol	55.2 °C
GATCCCCGGGGGGATC ((((((....))))))	-29.9 kcal/mol	66.6 °C
GCACGAGGAAACTCGCAC (..((((....))))..)	-8.67 kcal/mol	25.5 °C
GTTTAACGAAAGTTCAAC (((.(((....))).)))	-20.9 kcal/mol	36 °C
GATCAGCTATCTGATC ((((((....))))))	-34.7 kcal/mol	49.3 °C
GTACCCGAAAGGGTTTAC ((((((....)))..)))	-8.12 kcal/mol	33 °C
GGCCTCGAAAGAGAGCC ((((((....))).)))	-37.5 kcal/mol	58.1 °C
GTGGGAGGAAACTTCCGC (.((.((....)).)).)	-23.9 kcal/mol	40.6 °C
GAATGCGAAAGCAATTC ((((((....))).)))	-18.7 kcal/mol	48.4 °C
GCGAGGGGAAACCCTCAC (.(((((....))))).)	-13.7 kcal/mol	45.2 °C
GCATGACGAAAGTCGTGC (((.(((....))).)))	-42 kcal/mol	63.6 °C
GATGGTGGAAACATCATC ((((.((....)).))))	-28.1 kcal/mol	46.1 °C
GGCCTCGAAAGAGAGGCC ((((((....)))..)))	-29.1 kcal/mol	66.9 °C
GAGGGTGGAAACATCCTC ((((.((....)).))))	-38.8 kcal/mol	50.5 °C
GGCTGTGGAAACGCAGTC (.(((.(....).))).)	-23.4 kcal/mol	42.4 °C
GCTCGTCGAAAGACCAGC (((.(((....))).)))	-15.2 kcal/mol	45.1 °C
